Assay results collected from several papers.
Each line is one published result; the experiments were not run side by side.

With `CC(C)(Nc1nc(-c2ccccn2)nc2ccccc12)c1ccccn1` the concentration was 79 ng/mL (female BALB/c mouse, plasma; oral, 50 mg/kg, 24 h).
With `CC1=NN(CNc2ccccc2)C(=O)C1=NNn1c(-c2ccccc2)nc2ccccc2c1=O` the logP was 4.49.
`O=C(O)C1CCN(c2ncc(-c3ccc4c(c3)OCCCO4)s2)CC1` has a concentration of 14800 ng/mL (male Swiss mouse, plasma; oral, 30 mg/kg, 30 min, single dose).
For `CC(C)(C)c1ccc(O)c(CN(Cc2cc(C(C)(C)C)ccc2O)C2CCC(NC(N)=O)CC2)c1` (centres unmarked), the half-life was 2.49 h (male C57BL/6 mouse, plasma; intraperitoneal, 10 mg/kg, single dose).
For `c1cnc2ccc(Nc3nc(NC4CC4)c4nc[nH]c4n3)cc2c1`, the MRT(0-t) was 9.6 h (human, plasma; oral, 800 mg/m², patients).
The logP of `O=C1NN=C(N=Cc2ccc(O)c(O)c2)C1=NNn1c(-c2ccccc2)nc2ccccc2c1=O` is reported as 3.38.
For `CC(C)(O)c1ccccc1-c1ccc2[nH]c(/C=C/c3ccc(C(F)(F)F)cc3)nc2c1`, the MRT was 77.2 h (male human, plasma; oral, 2 mg, single dose, fasted, healthy volunteers).
For `Oc1cccc(CCc2ccccc2)c1`, the chromatographic logP was over 3.14 (HPLC).
`CC[C@H](C)[C@@H]1NC(=O)[C@@](C)(NC(=O)[C@H](CCCNC(=N)N)NC(=O)[C@H](CC(C)C)NC(=O)[C@@H](NC(=O)[C@H](CCC(N)=O)NC(=O)[C@H](CC(C)C)NC(C)=O)[C@@H](C)O)CCCC=CCCC[C@@](C)(C(=O)N[C@@H](CC(C)C)C(=O)N[C@@H](Cc2ccc3ccccc3c2)C(N)=O)NC(=O)[C@H](CCCNC(=N)N)NC(=O)[C@H](CCC(N)=O)NC1=O` has a half-life of 3.09 h (male BALB/c mouse, plasma; intraperitoneal, 5 mg/kg).
`O=S(=O)(c1ccc(-c2ccc3nccc(Nc4ccncn4)c3c2)cc1)N1CCOCC1` gave a concentration of 1350 ng/mL (female BALB/c mouse, plasma; intraperitoneal, 10 mg/kg, 4 h).
With `N#CN1C[C@H](n2nc(-c3ccc(Oc4ccc(Cl)cn4)cc3)c(C(N)=O)c2N)CCC12CC2` the MRT was 33 h (human, plasma; oral, 600 mg, fed).
The chromatographic logP of `COc1cc(/C=C/c2ccccc2)cc(OC)c1` is reported as over 3.14 (HPLC).
`Cc1ccc(C(CC(=O)c2ccc(Oc3ccccc3)c(O)c2)C(N)=O)cc1` (centres unmarked) gave a chromatographic logP of 4.06 (HPLC).
`CC(C)CN(C[C@@H](O)[C@H](Cc1ccccc1)NC(=O)O[C@H]1CO[C@H]2OCC[C@H]21)S(=O)(=O)c1ccc(N)cc1` gave a concentration of 119 ng/mL (BALB/c mouse, plasma; intravenous, 25 mg/kg, 6 h).
`Nc1ccc(-c2ccc3ncc(-c4noc(C(F)(F)F)n4)cc3c2)cc1` has a scaled CLint of 115 mL/min/kg (metabolic stability; beagle dog, liver microsomes; 1 µM).
For `COc1cccc(/C=C/c2ccc(O)cc2)c1`, the chromatographic logP was over 3.14 (HPLC).
For `c1ccc(-c2nc(N3CCC(c4ccccn4)C3)c3ccccc3n2)nc1` (centres unmarked), the concentration was 19.6 ng/mL (female BALB/c mouse, plasma; oral, 50 mg/kg, 8 h).
For `COc1ccc2nccc(N3CCc4c(cc(Cn5ccnc5)cc4-c4cn(C)nc4C(F)(F)F)C3=O)c2c1`, the half-life was 1.2 h (male CD-1 mouse, plasma; oral, 10 mg/kg).
`O=C1NN=C(N=Cc2ccccc2O)C1=NNn1c(-c2ccccc2)nc2ccccc2c1=O` has a logP of 3.68.
The MRT of `CS(=O)(=O)CCC#N` is reported as 32.5 h (human, plasma; oral, 1000 mg, single dose, fasted).
For `O=c1nc(N2CCN(CC3CCCCC3)CC2)sc2c([N+](=O)[O-])cc(C(F)(F)F)cc12`, the concentration was 2280 ng/mL (CD-1 mouse, plasma; oral, 100 mg/kg, 15 min).
With `CC(C)Oc1cccc(-c2cnc(N3CCC(C(N)=O)CC3)s2)c1` the concentration was 0 nM (male Swiss mouse, plasma; oral, 30 mg/kg, 0 h, single dose).
`O=c1c(O)c(-c2ccc(O)c(O)c2)oc2cc(O)cc(O)c12` has an MRT(0-t) of 6.84 h (human, plasma; oral, 500 mg, single dose, fasted, healthy volunteers).
